Measurements published in publication PMC5089614 (British Journal of Clinical Pharmacology, 2016).
Read-outs that look alike come from different tables or passages of the source.

Columns and labels:
[1] = Single-dose plasma pharmacokinetics of oral ixazomib by hepatic function group; type: in vivo, human; details: for AUC(0-t) / Tmax: human, plasma; for AUC(0-t): oral; for Tmax: po; for Dose-normalized AUC 0–last (total) / Unbound AUC 0-last / Unbound dose-normalized AUC 0–last / C max (total) / Dose-normalized C max (total) / Unbound C max / Unbound dose-normalized C max: geometric mean (%CV)
Outline: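 Solid tumour patients took a single oral dose on day 1. Moderate impairment was total bilirubin >1.5–3 × ULN and severe >3 × ULN. Plasma was sampled predose and 0.5–336 h post-dose and assayed by validated reverse-phase LC/MS/MS. Parameters were noncompartmental. Dose-normalized values were log-transformed, with ratios and 90% CI versus normal from a mixed-effects ANOVA, group fixed.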

[2] = system: plasma proteins; type: in vitro ADME, human
Outline: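 Each patient's predose plasma was spiked with test compound at 70 or 280 ng ml−1 and run in triplicate by rapid equilibrium dialysis. Dialysis was 3 h at 37 °C against isotonic sodium phosphate buffer (120 mM, pH 7.5) across an 8000-Da cut-off membrane. Donor plasma and receiver buffer were each mixed 50:50 with the opposite matrix and quantified by LC/MS/MS.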

[3] = cited from earlier work
[4] = moderate impairment vs. normal function
[5] = moderate impairment, 2.3 mg, n = 10
[6] = moderate impairment, 2.3 mg, n = 13
[7] = moderate/severe hepatic impairment combined
[8] = moderate/severe impairment combined vs. normal function
[9] = severe impairment vs. normal function
[10] = severe impairment, 1.5 mg, n = 11
[11] = severe impairment, 1.5 mg, n = 18

In the case of CC(C)C[C@H](NC(=O)CNC(=O)c1cc(Cl)ccc1Cl)B(O)O [ixazomib], the AUC(0-t) ([1]; 1.5 mg) is reported as 489 ng·h/mL, the AUC(0-t) ([1]; 2.3 mg) is reported as 846 ng·h/mL and the AUC(0-t) ([1]; 4 mg) is reported as 1160 ng·h/mL. The Tmax [1] was 0.95 to 1.5 h, the Tmax ([1]; 1.5 mg) was 1.21 h and the Tmax ([1]; 2.3 mg) was 1.5 h. The Tmax ([1]; 4 mg) was 0.95 h, the “unbound dose-normalized C max, percent higher than normal hepatic function” value ([1]; moderate hepatic impairment) was 27% and the “Geometric least squares mean ratio (90% CI), total dose-normalized AUC 0–last” value [1, 4] was 1.27 (0.77, 2.11). For the same compound, the “Geometric least squares mean ratio (90% CI), total dose-normalized C max” value [1, 4] was 1.21 (0.74, 2.00), the “Geometric least squares mean ratio (90% CI), unbound dose-normalized AUC 0–last” value [1, 4] was 1.32 (0.70, 2.50) and the “Geometric least squares mean ratio (90% CI), unbound dose-normalized C max” value [1, 4] was 1.27 (0.74, 2.18). The “Dose-normalized AUC 0–last (total)” value [1, 5] was 368 (49) h·ng ml^−1 mg^−1, the “Unbound AUC 0-last” value [1, 5] was 7.33 (61) h·ng ml^−1 and the “Unbound dose-normalized AUC 0–last” value [1, 5] was 3.19 (61) h·ng ml^−1 mg^−1. The “C max (total)” value [1, 6] was 42.5 (63) ng ml^−1, the “Dose-normalized C max (total)” value [1, 6] was 18.5 (63) ng ml^−1 mg^−1 and the “Unbound C max” value [1, 6] was 0.372 (80) ng ml^−1. The “Unbound dose-normalized C max” value [1, 6] was 0.162 (80) ng ml^−1 mg^−1, the “total dose-normalized C max, percent higher than normal hepatic function” value [1, 7] was 17% and the “unbound dose-normalized C max, percent higher than normal hepatic function” value [1, 7] was 24%. The “Geometric least squares mean ratio (90% CI), total dose-normalized AUC 0–last” value [1, 8] was 1.20 (0.79, 1.82), the “Geometric least squares mean ratio (90% CI), total dose-normalized C max” value [1, 8] was 1.17 (0.77, 1.78) and the “Geometric least squares mean ratio (90% CI), unbound dose-normalized AUC 0–last” value [1, 8] was 1.27 (0.75, 2.16). The “Geometric least squares mean ratio (90% CI), unbound dose-normalized C max” value [1, 8] was 1.24 (0.79, 1.95), the “C max (total)” value ([1]; normal function, 4 mg, n = 12) was 61.0 (54) ng ml^−1 and the “Dose-normalized AUC 0–last (total)” value ([1]; normal function, 4 mg, n = 12) was 289 (41) h·ng ml^−1 mg^−1. For the same compound, the “Dose-normalized C max (total)” value ([1]; normal function, 4 mg, n = 12) was 15.3 (54) ng ml^−1 mg^−1, the “Unbound AUC 0-last” value ([1]; normal function, 4 mg, n = 12) was 9.65 (50) h·ng ml^−1 and the “Unbound C max” value ([1]; normal function, 4 mg, n = 12) was 0.509 (47) ng ml^−1. The “Unbound dose-normalized AUC 0–last” value ([1]; normal function, 4 mg, n = 12) was 2.41 (50) h·ng ml^−1 mg^−1, the “Unbound dose-normalized C max” value ([1]; normal function, 4 mg, n = 12) was 0.127 (47) ng ml^−1 mg^−1 and the “unbound dose-normalized AUC0–last, percent higher than normal hepatic function” value ([1]; severe hepatic impairment) was 23%. The “unbound dose-normalized C max, percent higher than normal hepatic function” value ([1]; severe hepatic impairment) was 21%, the “Geometric least squares mean ratio (90% CI), total dose-normalized AUC 0–last” value [1, 9] was 1.13 (0.69, 1.84) and the “Geometric least squares mean ratio (90% CI), total dose-normalized C max” value [1, 9] was 1.14 (0.72, 1.82). For the same compound, the “Geometric least squares mean ratio (90% CI), unbound dose-normalized AUC 0–last” value [1, 9] was 1.23 (0.66, 2.29), the “Geometric least squares mean ratio (90% CI), unbound dose-normalized C max” value [1, 9] was 1.21 (0.74, 2.01) and the “Unbound AUC 0-last” value [1, 10] was 4.44 (63) h·ng ml^−1. For the same compound, the “Unbound dose-normalized AUC 0–last” value [1, 10] was 2.96 (63) h·ng ml^−1 mg^−1, the “C max (total)” value [1, 11] was 26.1 (70) ng ml^−1 and the “Dose-normalized C max (total)” value [1, 11] was 17.4 (70) ng ml^−1 mg^−1. The “Unbound C max” value [1, 11] was 0.232 (84) ng ml^−1, the “Unbound dose-normalized C max” value [1, 11] was 0.154 (84) ng ml^−1 mg^−1 and the “bound fraction (mean ± SD)” value ([2]; moderate hepatic impairment group) was 99.1 ± 0.37%. The “bound fraction (mean ± SD)” value ([2]; normal hepatic function group) was 99.2 ± 0.34%, the “bound fraction (mean ± SD)” value ([2]; severe hepatic impairment group) was 99.0 ± 0.45% and the half-life ([3]; after oral dosing) was 96 to 220 h. For the same compound, the renal clearance [3] was 0 to 0.51 L/h, the “median time to reach peak concentration (T max)” value ([3]; clinical studies) was 0.5 to 2.0 h and the “effect of mild hepatic impairment on PK” value ([3]; population PK analysis, cancer patients, NCI ODWG criteria) was “no clinically relevant PK changes”. The “effect of mild and moderate renal impairment on PK” value ([3]; population PK analysis, creatinine clearance ≥30 ml min^−1) was “did not alter ixazomib PK”.
